According to PMC4944838 (Molecular cell, 2013):
Substitutions are numbered along the chain they refer to. Where no end group is shown, it is not given here. [ ]: non-standard residue; d: D form. pT = C[C@@H](OP(=O)(O)O)[C@H](N)C(=O)O

Assays:
Rad4-BRCT1,2 = biological target: T1, Rad4-BRCT1,2 (Schizosaccharomyces pombe, UniProt P32372); assay: Co-crystallisation with Rad4-BRCT1,2; type: binding, S. pombe; settings: co-crystal X-ray structure
T1 sequence (P32372 1-186 limits assumed): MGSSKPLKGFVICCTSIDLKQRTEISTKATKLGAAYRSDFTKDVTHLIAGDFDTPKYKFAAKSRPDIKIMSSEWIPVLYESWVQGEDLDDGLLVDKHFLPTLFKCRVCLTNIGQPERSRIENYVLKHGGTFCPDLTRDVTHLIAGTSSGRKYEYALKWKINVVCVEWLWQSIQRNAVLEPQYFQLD
Outline: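 S. pombe Rad4 BRCT1,2 construct expressed in E. coli and purified by affinity tags and conventional column chromatography. Crystals of protein and complexes grown by hanging-drop vapour diffusion. Diffraction data collected from single crystals on a home source or synchrotron. Structures phased by molecular replacement and refined.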

[1] = biological target: Rad4-BRCT1,2 (BRCT1,2 segment of S. pombe Rad4^TopBP1) (S. pombe) (UniProt P32372); assay: fluorescence polarisation
[2] = biological target: Rad4-BRCT1,2 K151E (S. pombe) (UniProt P32372); assay: fluorescence polarisation
[3] = biological target: Rad4-BRCT1,2 K56E (S. pombe) (UniProt P32372); assay: fluorescence polarisation
[4] = biological target: Rad4-BRCT3,4 (BRCT3,4 segment of S. pombe Rad4^TopBP1) (S. pombe) (UniProt P32372); assay: fluorescence polarisation
Chain of Rad4-BRCT3,4 (BRCT3,4 segment of S. pombe Rad4^TopBP1) (S. pombe) (P32372 291-494): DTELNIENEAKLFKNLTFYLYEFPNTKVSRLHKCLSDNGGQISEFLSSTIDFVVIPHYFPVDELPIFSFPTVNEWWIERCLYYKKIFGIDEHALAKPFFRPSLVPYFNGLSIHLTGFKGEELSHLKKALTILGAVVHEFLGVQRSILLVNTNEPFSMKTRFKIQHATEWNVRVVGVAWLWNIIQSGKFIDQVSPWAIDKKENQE

Rad4-BRCT1,2 K151E = biological target: T2, Rad4-BRCT1,2 K151E (S. pombe, UniProt P32372 1-186, K151E); assay: fluorescence polarisation
T2 sequence: T1 sequence (P32372 1-186 limits assumed) with K151E

Rad4-BRCT1,2 K56E = biological target: T3, Rad4-BRCT1,2 K56E (S. pombe, UniProt P32372 1-186, K56E); assay: fluorescence polarisation
T3 sequence: T1 sequence (P32372 1-186 limits assumed) with K56E

In the case of 184 – Val Pro Glu pThr Val – 188, the “site occupancy in co-crystal structure with Rad4-BRCT1,2 (in words)” value (Rad4-BRCT1,2) is reported as “peptide molecules bound to both BRCT domains”.

For “232 – Val Glu Ser pThr Pro – 236 [Crb2 phosphopeptide (residues 229-241)]”, the “site occupancy in co-crystal structure with Rad4-BRCT1,2 (in words)” value (Rad4-BRCT1,2) was “only the BRCT2 site was occupied”.

“Crb2 peptide phosphorylated on both Thr215 and Thr235 (fluorescence polarisation)” showed a Kd [1] of 1970 nM.

In the case of “Crb2-pThr187 phosphopeptide, fluorescently labelled”, the Kd [2] is reported as 400 nM, the Kd [1] is reported as 500 nM and the Kd [3] is reported as 2200 nM.

“Rad9 C-terminal tail peptide phosphorylated on Ser423” showed a Kd [4] of 8600 nM.

“Rad9 C-terminal tail peptide phosphorylated on Thr412” gave a Kd [4] of 1900 nM.

“Rad9 C-terminal tail peptide phosphorylated on Thr412 and Ser423” showed a Kd [4] of 6400 nM.

B1: Crb2-pThr235 phosphopeptide, fluorescently labelled (peptide)
chain: RVES[pT]PPAFLP
modifications: also: fluorescein label, site not given here
Molecule B1 has a Kd (Rad4-BRCT1,2 K151E) of 59000 nM and a Kd (Rad4-BRCT1,2 K56E) of 11700 nM.
